PMI act = activators of human PMI, primary screen, biochemical, fluorescence intensity, near-Km mannose 6-phosphate. Mannose-6-phosphate isomerase (Homo sapiens), P34949. purified human PMI, coupled resazurin fluorescence, 20 min; stronger effect = higher value; 1 = vehicle control, 0 substrate-free wells. activation factor at 20 µM. hit rate 0.005% among 190,000;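 active means activation factor of 2 or more at 20 µM, relative to plate controls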
Target sequence (P34949 whole entry, looked up): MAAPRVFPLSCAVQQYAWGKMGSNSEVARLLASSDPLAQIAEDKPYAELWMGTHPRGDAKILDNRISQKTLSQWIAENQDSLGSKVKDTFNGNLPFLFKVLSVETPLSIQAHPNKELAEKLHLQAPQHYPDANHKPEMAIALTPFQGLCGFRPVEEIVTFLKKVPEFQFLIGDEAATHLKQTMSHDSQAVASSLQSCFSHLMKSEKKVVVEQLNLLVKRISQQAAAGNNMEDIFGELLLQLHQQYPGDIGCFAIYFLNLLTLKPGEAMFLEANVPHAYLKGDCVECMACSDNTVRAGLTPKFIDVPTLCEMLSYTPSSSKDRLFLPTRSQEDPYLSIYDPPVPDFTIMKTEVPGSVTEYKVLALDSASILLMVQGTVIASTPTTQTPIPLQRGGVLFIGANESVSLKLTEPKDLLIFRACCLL
PMI act satM6P = human PMI activators, high substrate, primary screen, biochemical, fluorescence intensity, near-saturating mannose 6-phosphate; activation factor at 20 µM; Mannose-6-phosphate isomerase (Homo sapiens), P34949; hit rate 0.34% among 190,000; coupled PMI enzyme assay, resazurin fluorescence, 20 min; stronger effect = higher value; 1 = untreated enzyme, 0 = substrate-free blank;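 active means activation factor of 2 or more at 20 µM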
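Test system: human phosphomannose isomerase with PGI, G6PDH, diaphorase coupling enzymes / Doses: 20 µM compound, 1% DMSO / Times: enzyme reaction with compound 20 min at room temperature / Measured by: Diaphorase-driven resazurin-to-resorufin fluorescence, excitation 544, emission 590 nm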
Diaph act CS = compounds boosting diaphorase resazurin reduction – biochemical, uHTS, resorufin fluorescence, counter-screen for diaphorase-coupled primary assays, primary screen. Diaphorase/resazurin coupled assay, 16 min; stronger effect = higher value; 1 = vehicle wells, 0 = NADH-free wells. activation factor at 20 µM. hit rate 0.005% among 190,000. AID 1229, 2008;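 active means diaphorase activity raised at least twofold by the compound at 20 µM; inactive means activation factor below 2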
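Material: bacterial diaphorase enzyme (C. kluyveri); amount: enzyme 0.07 U/mL final; reagent: NADH substrate 0.114 mM plus resazurin dye 0.1 mM, final; doses: single compound dose of 20 µM, 1% DMSO final; timing: 16 min enzyme reaction, ambient temperature; measured by: fluorescence of resorufin, 544 nm excitation, 590 nm emission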
WT yeast gro inh = growth inhibition of WT strain, primary screen, mitochondrial fusion inhibitor project, WT and mutant strains, chemical genetic; hit rate 2.1% among 190,000; AID 1362, 2008; mitochondrial fusion phenotypic screen; inhibition, % at 10 µM; in the data active means inhibition above about 58%; tested in S. cerevisiae
L major viab = Leishmania major promastigote growth inhibition, primary screen | Leishmania major promastigotes, resazurin fluorescence viability | inhibition, % at 10 µM | hit rate 9% among 200,000 | AID 1063, 2008; in the data active means inhibition above about 50%;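 further: promastigotes grown with compound for 44 hours at 28 °C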
Lmaj promast 1uM = Leishmania major promastigote growth inhibition, confirmation, 1 µM repeat of primary hits; shares compounds with L major viab; AID 1258, 2008; inhibition, % at 1 µM; L. major promastigote growth, resazurin fluorescence, 48 h; hit rate 13% among 1,100;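 active means inhibition above about 50% in both repeat tests, limit read from the data; inconclusive means one repeat under the set limit, the other over it; inactive means both repeats under the set limit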
Each line names hits and unclear results; the compound was inactive in the other large screens (follow-up assays come after a bar, where shown). Compounds with a hit are over-represented: about 10% of the library has one in this group of screens.

O=c1c2ccccc2nc2c3ccccc3c(NCCN3CCOCC3)nn12	L major viab 100.2 | Lmaj promast 1uM inactive
CN1CCC(OC(=O)c2ccccc2Cl)CC1	L major viab 75.8 | Lmaj promast 1uM inactive
O=C(Nc1cc(S(=O)(=O)Nc2ccccc2Cl)ccc1O)c1sc2cc(Cl)ccc2c1Cl	none
O=c1c2sc3nc(N4CCOCC4)c4c(c3c2ncn1CCc1ccccc1)CCCC4	L major viab 73.8 | Lmaj promast 1uM inactive
CCc1ccc(/C=C/c2c[nH]c3ccccc23)[n+](CC)c1	L major viab 100.0 | Lmaj promast 1uM inactive
CCOc1ccccc1OCCCC(=O)Nc1sccc1C(N)=O	none
Nc1c(C(=O)NCCN2CCOCC2)c2nc3ccccc3nc2n1CCc1ccccc1F	L major viab 65 | Lmaj promast 1uM inactive
Cc1cccc2c(CC(=O)O)noc12	L major viab 79.2 | Lmaj promast 1uM inactive
Cc1cccc(C(C)C)c1-n1nnnc1-c1ccccc1	none
O=C(COc1ccccc1[N+](=O)[O-])N/N=C/c1ccc(OC(=O)c2ccco2)cc1	none
COc1ccc(-[n+]2c(C)cc(/C=C3\Sc4ccccc4N3C)cc2C)cc1	L major viab 101 | Lmaj promast 1uM 101
Cc1ccc(S(=O)(=O)NC(C)(C)CSc2ncccn2)cc1	none
CC(C(=O)Nc1ccc(C(=O)O)cc1)N1C(=O)c2ccccc2C1=O (stereo not given)	none (no result: WT yeast gro inh)
CCCCNC(=O)CC1NCCNC1=O (stereo not given)	none
O=C(O)c1cc2c([nH]c1=O)CCCC2	none
CCOC(=O)c1c(CSC(=N)N)n(-c2ccc(C)cc2)c2cc(Br)c(OC(C)=O)cc12	L major viab 53 | Lmaj promast 1uM inactive
O=C(CN1CCN(Cc2ccccc2)CC1)c1ccc(Br)cc1	PMI act satM6P 2.4, L major viab 82 | Lmaj promast 1uM inactive
Cc1ccc(NS(=O)(=O)c2cc(C(=O)N(C)C)ccc2C)cc1C	none
N#Cc1c(Oc2ccc3ccccc3c2)sc(C(=O)c2ccccc2)c1N	none
CC(/C=N/NC(=O)c1cc(-c2ccncc2)nc2ccccc12)=C\c1ccco1	L major viab 89 | Lmaj promast 1uM inactive
Nc1ccccc1Nc1ccccc1	L major viab 99 | Lmaj promast 1uM inactive
COc1ccc(Cl)cc1NC(=S)Nc1cccnc1	none
COc1ccc(Cl)cc1NC(=O)C(C)N(C)Cc1ccc(C(F)(F)F)cc1 (stereo not given)	none
COc1ccccc1/C=C/CN1CCCC(CO)(Cc2cccc(Cl)c2)C1 (stereo not given)	WT yeast gro inh 65.0, L major viab 82.3 | Lmaj promast 1uM inactive
CN1CCN(S(=O)(=O)c2ccc(NC(=S)NC(=O)c3ccc(Cl)cc3)cc2)CC1	L major viab 85.4 | Lmaj promast 1uM inactive
CCOc1ccc(-c2noc(-c3cccnc3)n2)cc1OC	L major viab 71 | Lmaj promast 1uM inactive
CCOC(=O)c1nnn(-c2nonc2-n2cccc2)c1CCl	L major viab 100 | Lmaj promast 1uM 57
COC(=O)CS(=O)(=O)c1nnc([C@H](Cc2ccccc2)NC(=O)OC(C)(C)C)o1	L major viab 100.5 | Lmaj promast 1uM inactive
NC(=O)c1c(NC(=O)COC(=O)c2ccc(S(=O)(=O)Nc3ccccc3)cc2)sc2c1CCCC2	none
CC(=O)N/C(=C/c1ccc([N+](=O)[O-])cc1)C(=O)O	none
CCC(C)(C)c1ccc(Oc2ccc(N)cc2)cc1	WT yeast gro inh 89, L major viab 95 | Lmaj promast 1uM inactive
O=C(C[n+]1cccc(/C=N/O)c1)N1CCCc2ccccc21	none
CCOC(=O)CC(NS(=O)(=O)c1ccc(NC(C)=O)cc1)c1ccc(OCC)cc1 (stereo not given)	none
CC(C)(C)NCc1cc(Cl)ccc1OCc1ccccc1F	none
COc1cc(C2Nc3c(F)cccc3C3C=CCC32)cc(Br)c1OC (stereo not given)	none

Screening results: PubChem, several laboratories
